Test system: U2OS
Experiment: Multiplex assay against U2OS
Format: toxicity, cell-based
Details: human
Summary of the method: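 Four dyes were applied at seeding to live cells: Hoechst33342, BioTracker Green Microtubule Cytoskeleton Dye, MitoTracker Red and Annexin V Alexa Fluor 680. Imaging after compound addition used a CQ1 microscope at 37°C and 5% CO2. CellPathfinder machine-learning gating then sorted cells into Hoechst high-intensity objects or normal cells, normal cells into healthy, pyknosed or fragmented nuclei, and pyknosed cells into mitotic or apoptotic, with tubulin, mitochondrial-mass and membrane-permeability phenotypes given as per cents of healthy-nucleus cells.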

[1] = 12 h, 1 µM, compound concentration 1 uM, replicate 1
[2] = 12 h, 1 µM, compound concentration 1 uM, replicate 2
[3] = 12 h, 10 µM, compound concentration 10 uM, replicate 1
[4] = 12 h, 10 µM, compound concentration 10 uM, replicate 2
[5] = 24 h, 1 µM, compound concentration 1 uM, replicate 1
[6] = 24 h, 1 µM, compound concentration 1 uM, replicate 2
[7] = 24 h, 10 µM, compound concentration 10 uM, replicate 1
[8] = 24 h, 10 µM, compound concentration 10 uM, replicate 2
[9] = 48 h, 1 µM, compound concentration 1 uM, replicate 1
[10] = 48 h, 1 µM, compound concentration 1 uM, replicate 2
[11] = 48 h, 10 µM, compound concentration 10 uM, replicate 1
[12] = 48 h, 10 µM, compound concentration 10 uM, replicate 2

Oc1c(CN2CCN(c3ccccn3)CC2)cc(Cl)c2cccnc12
Population Apoptotic (%) [1]: 95%
Population Fragmented Nuclei (%) [1]: 24%
Population Healthy Nuclei (%) [1]: 64%
Population Hoechst High Intensity Objects (%) [1]: 1%
Population Membrane Permeable-Phenotype (%) [1]: 3%
Population Mitochondria Different-Phenotype (%) [1]: 1%
Population Mitotic Cells (%) [1]: 4%
Population Normal (%) [1]: 98%
Population Pyknosed Nuclei (%) [1]: 10%
Population Tubulin-Different-Phenotype (%) [1]: 2%
Total Cell Count [1]: 237
Population Apoptotic (%) [2]: 100%
Population Fragmented Nuclei (%) [2]: 16%
Population Healthy Nuclei (%) [2]: 78%
Population Membrane Permeable-Phenotype (%) [2]: 13%
Population Mitochondria Different-Phenotype (%) [2]: 4%
Population Mitotic Cells (%) [2]: 0%
Population Pyknosed Nuclei (%) [2]: 5%
Population Tubulin-Different-Phenotype (%) [2]: 8%
Total Cell Count [2]: 93
Population Apoptotic (%) [3]: 84%
Population Fragmented Nuclei (%) [3]: 31%
Population Healthy Nuclei (%) [3]: 56%
Population Hoechst High Intensity Objects (%) [3]: 2%
Population Membrane Permeable-Phenotype (%) [3]: 12%
Population Mitochondria Different-Phenotype (%) [3]: 28%
Population Mitotic Cells (%) [3]: 15%
Population Normal (%) [3]: 97%
Population Pyknosed Nuclei (%) [3]: 11%
Population Tubulin-Different-Phenotype (%) [3]: 8%
Total Cell Count [3]: 229
Population Apoptotic (%) [4]: 87%
Population Fragmented Nuclei (%) [4]: 18%
Population Healthy Nuclei (%) [4]: 68%
Population Hoechst High Intensity Objects (%) [4]: 1%
Population Membrane Permeable-Phenotype (%) [4]: 6%
Population Mitochondria Different-Phenotype (%) [4]: 35%
Population Mitotic Cells (%) [4]: 12%
Population Normal (%) [4]: 98%
Population Pyknosed Nuclei (%) [4]: 13%
Population Tubulin-Different-Phenotype (%) [4]: 11%
Total Cell Count [4]: 118
Population Apoptotic (%) [5]: 88%
Population Fragmented Nuclei (%) [5]: 29%
Population Healthy Nuclei (%) [5]: 64%
Population Hoechst High Intensity Objects (%) [5]: 1%
Population Membrane Permeable-Phenotype (%) [5]: 3%
Population Mitochondria Different-Phenotype (%) [5]: 2%
Population Mitotic Cells (%) [5]: 11%
Population Normal (%) [5]: 98%
Population Pyknosed Nuclei (%) [5]: 6%
Population Tubulin-Different-Phenotype (%) [5]: 2%
Total Cell Count [5]: 270
Population Apoptotic (%) [6]: 100%
Population Fragmented Nuclei (%) [6]: 7%
Population Healthy Nuclei (%) [6]: 87%
Population Membrane Permeable-Phenotype (%) [6]: 9%
Population Mitochondria Different-Phenotype (%) [6]: 3%
Population Mitotic Cells (%) [6]: 0%
Population Pyknosed Nuclei (%) [6]: 5%
Population Tubulin-Different-Phenotype (%) [6]: 7%
Total Cell Count [6]: 97
Population Apoptotic (%) [7]: 90%
Population Fragmented Nuclei (%) [7]: 27%
Population Healthy Nuclei (%) [7]: 63%
Population Hoechst High Intensity Objects (%) [7]: 4%
Population Membrane Permeable-Phenotype (%) [7]: 10%
Population Mitochondria Different-Phenotype (%) [7]: 14%
Population Mitotic Cells (%) [7]: 9%
Population Normal (%) [7]: 95%
Population Pyknosed Nuclei (%) [7]: 9%
Population Tubulin-Different-Phenotype (%) [7]: 7%
Total Cell Count [7]: 238
Population Apoptotic (%) [8]: 100%
Population Fragmented Nuclei (%) [8]: 29%
Population Healthy Nuclei (%) [8]: 58%
Population Hoechst High Intensity Objects (%) [8]: 3%
Population Membrane Permeable-Phenotype (%) [8]: 9%
Population Mitochondria Different-Phenotype (%) [8]: 40%
Population Mitotic Cells (%) [8]: 0%
Population Normal (%) [8]: 96%
Population Pyknosed Nuclei (%) [8]: 12%
Population Tubulin-Different-Phenotype (%) [8]: 6%
Total Cell Count [8]: 127
Population Apoptotic (%) [9]: 94%
Population Fragmented Nuclei (%) [9]: 25%
Population Healthy Nuclei (%) [9]: 67%
Population Hoechst High Intensity Objects (%) [9]: 3%
Population Membrane Permeable-Phenotype (%) [9]: 6%
Population Mitochondria Different-Phenotype (%) [9]: 3%
Population Mitotic Cells (%) [9]: 5%
Population Normal (%) [9]: 96%
Population Pyknosed Nuclei (%) [9]: 7%
Population Tubulin-Different-Phenotype (%) [9]: 3%
Total Cell Count [9]: 276
Population Apoptotic (%) [10]: 87%
Population Fragmented Nuclei (%) [10]: 14%
Population Healthy Nuclei (%) [10]: 77%
Population Hoechst High Intensity Objects (%) [10]: 1%
Population Membrane Permeable-Phenotype (%) [10]: 7%
Population Mitochondria Different-Phenotype (%) [10]: 1%
Population Mitotic Cells (%) [10]: 12%
Population Normal (%) [10]: 98%
Population Tubulin-Different-Phenotype (%) [10]: 5%
Total Cell Count [10]: 111
Population Apoptotic (%) [11]: 96%
Population Fragmented Nuclei (%) [11]: 32%
Population Healthy Nuclei (%) [11]: 57%
Population Hoechst High Intensity Objects (%) [11]: 2%
Population Membrane Permeable-Phenotype (%) [11]: 11%
Population Mitochondria Different-Phenotype (%) [11]: 19%
Population Mitotic Cells (%) [11]: 3%
Population Normal (%) [11]: 97%
Population Pyknosed Nuclei (%) [11]: 10%
Population Tubulin-Different-Phenotype (%) [11]: 7%
Total Cell Count [11]: 275
Population Apoptotic (%) [12]: 100%
Population Fragmented Nuclei (%) [12]: 38%
Population Healthy Nuclei (%) [12]: 42%
Population Hoechst High Intensity Objects (%) [12]: 4%
Population Membrane Permeable-Phenotype (%) [12]: 12%
Population Mitochondria Different-Phenotype (%) [12]: 41%
Population Mitotic Cells (%) [12]: 0%
Population Normal (%) [12]: 95%
Population Pyknosed Nuclei (%) [12]: 19%
Population Tubulin-Different-Phenotype (%) [12]: 8%
Total Cell Count [12]: 144
